From PubChem BioAssay
Hits are enriched below; roughly 4.8% of the tested compounds scored in any of these assays.
HSF1 inh = HSF1 inhibitors in luciferase reporter cells, primary screen, cell-based, NIH3T3, luminescence | hit rate 0.77% among 300,000 | NIH3T3-HGL HSE-luciferase, MG132-induced, luminescence 8 h; stronger effect = lower value | AID 2098, 2009 | activity change, negative = inhibition, % at 7.5 µM (by protocol);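 active = more than half of replicate wells show activity change below -50%, luminescence cut by over half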;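 note: luciferase reports HSF-1 transcriptional activity via heat shock element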
T cruzi repl = inhibitors of intracellular T. cruzi growth, primary screen, luminescence, NIH3T3 host cells. inhibition, % (no concentration beside the values). AID 1885, 2009. hit rate 1.4% among 300,000. T. cruzi beta-gal in NIH3T3, 90 h;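 active = mean inhibition across valid replicates above about 55%, limit read from the data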;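 note: signal also drops with host cell toxicity which is not excluded here; higher percent means less beta-gal luminescence so fewer parasites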
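System: Mouse NIH/3T3 fibroblasts infected with β-gal-expressing T. cruzi Tulahuen C4 | Quantity: NIH/3T3 cells, 5,000 per well | Reagent: 5000 reporter trypomastigotes per well | Dosing: Compound pinned at 50 nL/well, DMSO | Schedule: 3 h host attachment, then at least 90 h co-culture | Detection: GalScreen luminescence, 60 min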
Jurkat NFkB inh = inhibitors of induced NF-kB luciferase reporter, primary screen, TCR NF-kB activation inhibitor project, cell-based, luminescence, uHTS; inhibition, % at 4 µM; hit rate 0.53% among 330,000; AID 435003, 2010; Jurkat, PMA/ionomycin-induced NF-kB luciferase reporter; in the data active = inhibition above about 50%
HSF1 activator = HSF-1 activators, primary screen, NIH3T3-HGL cells, MG132 stress, luminescence, single point; NIH3T3-HGL HSF-1 luciferase reporter, 8 h; 100% = twice DMSO control signal; hit rate 1.7% among 300,000; AID 504408, 2011; activation, % at 9 µM;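 active = mean replicate activation of at least 50% with a set share of replicates each reaching 50%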
697 NFkB inh = inhibitors of PMA/ionomycin-induced NF-kB reporter, 697 cells, primary screen, B-cell NF-kB inhibitor project, cell-based, luminescence, uHTS; hit rate 0.33% among 330,000; inhibition, % at 4 µM; AID 435022, 2010; 697 B-cell NF-kB luciferase reporter, 16 h; in the data active = inhibition above about 35%
GPR7 antag = GPR7 receptor antagonists, primary screen, cell-based, fluorescence, single concentration; inhibition, % at 4.4 µM; AID 1861, 2009; hit rate 1.1% among 290,000; Neuropeptides B/W receptor type 1 (Homo sapiens), P48145; GPR7-expressing cells, fluorescence antagonist assay; in the data active = inhibition above about 16%, passing the limit was not always enough;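 note: cells stimulated with the agonist NPW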
Target sequence (P48145 whole entry, looked up): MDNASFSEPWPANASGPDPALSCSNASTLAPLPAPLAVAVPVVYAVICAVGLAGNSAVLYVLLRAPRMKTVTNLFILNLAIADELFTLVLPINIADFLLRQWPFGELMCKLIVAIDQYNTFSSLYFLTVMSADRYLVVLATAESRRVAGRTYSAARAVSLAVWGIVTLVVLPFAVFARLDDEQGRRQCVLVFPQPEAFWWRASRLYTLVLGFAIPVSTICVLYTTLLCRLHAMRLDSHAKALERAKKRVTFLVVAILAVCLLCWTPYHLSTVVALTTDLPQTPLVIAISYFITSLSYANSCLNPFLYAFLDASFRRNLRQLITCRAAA
GPR7 antag cf = GPR7 receptor antagonists, confirmation, cell-based, fluorescence, single concentration; hit rate 52% among 2,400; shares compounds with GPR7 antag; AID 1952, 2009; inhibition, % at 4.4 µM; GPR7-expressing cells, calcium fluorescence antagonist mode; in the data active = inhibition above about 24%;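 note: stimulated with the GPR7 agonist NPW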
MCHR1 antagonist = MCHR1 antagonists in cells, counter-screen for GPR7 antagonist project, cell-based, fluorescence, human. shares compounds with GPR7 antag. MCHR1-expressing cells, fluorescence antagonist assay. inhibition, % at 4.4 µM. hit rate 62% among 2,400. AID 2148, 2009; in the data active = inhibition above about 22%
Hits are given with their value; . = inactive; ? = inconclusive; / = no result shown.

SMILES	HSF1 inh	T cruzi repl	Jurkat NFkB inh	HSF1 activator	697 NFkB inh	GPR7 antag	GPR7 antag cf	MCHR1 antagonist
COc1ccc(-c2cc(-c3ccc(OC)c(OC)c3)n[nH]2)c(O)c1	.	.	.	.	.	.	/	/
O=C(Nc1ccccc1-c1ccccc1)c1cccc(C(F)(F)F)c1	.	.	.	.	.	.	/	/
CC(=O)c1ccc(NC(=O)C(C)N(C)CC(=O)Nc2ccc(N3CCOCC3)cc2)cc1 (stereo not drawn)	.	.	.	.	.	25.6	.	.
c1ccc(-n2ncc3c(NCc4ccco4)ncnc32)cc1	.	.	.	.	.	24.4	47.5	43.8
COc1ccc(-c2cc(C(=O)N(C)Cc3ccccc3)no2)cc1OC	.	.	.	.	.	31	.	.
O=C(CN1C(=O)c2ccccc2C1=O)Nc1ccccc1F	.	.	.	.	.	21.3	.	37.5
COc1ccc(-n2c(=O)[nH]c3cc(C(=O)NCCc4ccc(Cl)cc4)ccc3c2=O)cc1OC	.	.	.	.	.	35.5	36.2	59.8
CCN(CC)S(=O)(=O)c1ccc(N2CCOCC2)c(NC(=O)C2=COCCO2)c1	.	.	.	.	.	.	/	/
Cc1ccc(SCC(=O)OCC(=O)NC2(C#N)CCCCC2)cc1	.	.	.	.	.	.	/	/
COc1cnc(-c2ccccn2)nc1Oc1ccccc1	.	.	.	.	.	.	/	/
CCCn1nc(Oc2nc(N(C)C)nc(N(C)C)n2)ccc1=O	.	.	.	.	.	.	/	/
C=CCn1c(COc2ccc(Cl)cc2)nnc1SCc1ccc(C#N)cc1	.	.	.	.	.	26.5	41.0	46.9
C/C(=N\NC(=O)c1ccc(N2CCCC2=O)cc1)c1ccncc1	.	.	.	.	.	.	/	/
c1ccc(CCn2nnnc2C(c2cccs2)N2CCN(Cc3ccc4c(c3)OCO4)CC2)cc1 (stereo not drawn)	.	.	.	.	.	21.7	.	34.4
CCCCC(=O)NC(c1cccs1)c1cc(Cl)c2cccnc2c1O (stereo not drawn)	.	?	.	.	.	.	/	/
CC(Oc1ccc2ccc(=O)oc2c1)C(=O)NC(Cc1c[nH]c2ccc(O)cc12)C(=O)O (stereo not drawn)	.	.	.	.	.	.	/	/
CCOc1ccc(C(C)NC(=S)NCc2ccc(Cl)cc2)cc1 (stereo not drawn)	.	.	.	.	.	29.9	61.4	69.6
Cc1cc(C(=O)Nc2cnc3ccccc3c2)ccc1[N+](=O)[O-]	.	.	.	.	.	.	/	/
CCOC(=O)c1c(C)n(-c2ccc(F)cc2)c2ccc(O)cc12	.	.	.	.	.	72	.	.
CCOC(=O)C1CCN(C(=O)COC(=O)CNC(=O)c2ccc(C(C)(C)C)cc2)CC1	/	/	.	/	.	/	/	/
Cc1ccc2c(C)c(C(=O)NCCN3CCCC(O)C3)oc2c1C (stereo not drawn)	.	.	.	.	.	.	/	/
Cc1ccc(-c2cc(C(=O)N/N=C/c3c[nH]c4ccccc34)[nH]n2)cc1	.	.	/	.	/	33.5	.	35.0
COc1cc(C(=O)N2CCN(C(=O)c3cc(-c4ccc(Br)cc4)n[nH]3)CC2)cc(OC)c1OC	.	.	.	.	.	.	/	/
O=C(NCCCN1CCOCC1)c1ccccc1N1C(=O)[C@@H]2Cc3c([nH]c4ccccc34)C(c3cccc(Cl)c3)N2C1=O (stereo partly drawn)	.	.	.	.	.	27	25	35
Cc1c(C=O)c2cc(OCc3ccccc3)ccc2n1C	.	.	.	.	.	.	/	/
SMILES	HSF1 inh	T cruzi repl	Jurkat NFkB inh	HSF1 activator	697 NFkB inh	GPR7 antag	GPR7 antag cf	MCHR1 antagonist
O=[N+]([O-])c1ccc(CN2CCC(Cc3ccccc3)CC2)cc1	.	.	.	.	.	26	.	33
CCCCC(=O)Nc1ncc(S(=O)(=O)c2ccc([N+](=O)[O-])cc2)s1	.	.	.	.	.	35.4	25.9	24.6
C#CCOCCOCCOCCNc1nc(N2CCN(C(=O)[C@H](Cc3ccc(O)cc3)n3cc([C@@H](N)CC(C)C)nn3)CC2)nc(N2CCN(C(=O)[C@H](Cc3ccc(O)cc3)n3cc([C@@H](N)CC(C)C)nn3)CC2)n1	.	.	.	.	.	31	.	.
CCOc1cc(/C=C2\COc3ccccc3C2=O)cc(Br)c1OCC(=O)N(C)C	.	.	.	.	.	.	/	/
CCN(CC)CCSc1nnc2c3cc(F)ccc3n(Cc3ccccc3)c2n1	.	.	.	.	.	.	/	/
Cc1ccc(NC(=O)CSc2nn(-c3ccccc3)c(=S)s2)cc1S(=O)(=O)N(C)C	.	.	.	.	.	21.4	56.1	68.0
Cc1ccc(C(=O)NNC(=O)c2ccc(NC(=O)C(C)(C)C)cc2)cc1	.	.	.	.	.	.	/	/
Cc1cc2nc(CSc3ccc(Cl)cc3)cc(=O)n2[nH]1	.	.	.	.	.	.	/	/
O=C(CSc1n[nH]c(=O)[nH]c1=O)c1ccc([N+](=O)[O-])cc1	.	.	.	.	.	26	.	.
N#C/C(=C\C=C\c1ccccc1)C(=O)Nc1ccccc1	.	.	.	.	.	.	/	/
CCN(CC)C1=CC2=CC(=C(C#N)C#N)CCC2CC1 (stereo not drawn)	.	.	.	.	.	58.4	90.9	104.9
Cc1nonc1C(=O)N1CCCC(Nc2ccc(C(C)C)cc2)C1 (stereo not drawn)	.	.	.	.	.	24.6	.	26.2
O=C(N/N=C/c1c[nH]c2ccccc12)c1cc(Cl)ccc1O	.	.	.	.	.	36.0	.	27.1
CCCC(=O)Nc1cccc(-c2cn3cccnc3n2)c1	.	.	.	.	.	67.9	.	.
Cc1ccc2oc(=O)n(CC(=O)c3ccc(F)cc3)c2c1	.	.	.	.	.	24.6	.	.
CCCCNC1c2ccccc2C(=O)N1Cc1ccccc1 (stereo not drawn)	.	.	.	.	.	28.4	.	.
COc1ccc(C(=O)c2c(C)c3ccccc3n2CC(O)CNC(C)C)cc1 (stereo not drawn)	.	.	.	.	.	21	.	.
S=C(NCc1ccccc1)Nc1ccc(Oc2ccccc2)cc1	.	.	.	.	.	27.7	.	28.7
CCCCNC(=O)CN1C(=O)C(CC)Oc2ccc(Cl)cc21 (stereo not drawn)	.	.	.	.	.	28	.	25
